# Screens (PubChem BioAssay)
# MEKK2 WT-MEK5 = raises or lowers MEK5 binding to wildtype human MEKK2 PB1 domain. Q9Y2U5. bead flow cytometry, Alexa488-MEK5 binding to MEKK2 WT; actives lie on both sides. binding response (% of control), % at 10 µM. 290,000 tested, 1.1% active; in the data active = binding response below about 67% or above about 130%
# GSK3beta inhib = inhibitors of human GSK3beta kinase; activity score (negative = inhibition), % at 10 µM; AID 2097; 300,000 tested, 0.038% active; GST-GSK3beta kinase, ADP-Glo luminescence, 60 min; hits give low values; P49841;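 active = more than half of replicate wells score below -50%, meaning over 50% inhibition versus plate controls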;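 also: 0% = median DMSO wells and -100% = median GW8510 positive control wells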
#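 test system = GST-tagged human GSK3beta kinase, cell-free | reagent = 25 µM ATP with peptide substrate | dosing = one dose of 10 µM per compound | schedule = 60 min reaction, RT | detection = luminescent ADP-Glo measurement of ADP formed | control set = DMSO neutral wells and GW8510 at 20 µM as positive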
# MEKK3 PB1 HTS = modulators (inhibitors or enhancers) of MEK5 binding to human MEKK3 PB1 domain; AID 1529; 290,000 tested, 1.4% active; bead-based flow cytometry, Alexa488-MEK5 binding to MEKK3; actives lie on both sides; 0 = blocked by unlabeled MEK5, 100 = vehicle; Q99759; binding response (% of control), % at 10 µM;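 active = binding response more than 3 SD above or below the average of its plate-row segment, actives on both sides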;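 also: Alexa488 bead fluorescence after subtracting the streptavidin-only scavenger bead signal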
# MEKK2 mut-MEK5 = signal of MEK5 binding to mutant human MEKK2 PB1 domain | bead flow cytometry, Alexa488-MEK5 binding to MEKK2 mutant | percent response, % at 10 µM | 290,000 tested, 0.35% active | AID 1530; in the data active = percent response above about 24%, passing the limit was not always enough
# GSK3 alpha inh = blocks human GSK-3 alpha kinase | inhibition, % at 10 µM | 320,000 tested, 0.1% active | P49840 | ADP-Glo luminescence, 60 min;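 active = more than half of replicates show inhibition above 20%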;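 also: GST-tagged GSK-3 alpha with peptide substrate and 25 µM ATP; 0% = DMSO neutral wells and 100% = GW8510 positive control wells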
# Target sequence (P49840 whole entry, looked up): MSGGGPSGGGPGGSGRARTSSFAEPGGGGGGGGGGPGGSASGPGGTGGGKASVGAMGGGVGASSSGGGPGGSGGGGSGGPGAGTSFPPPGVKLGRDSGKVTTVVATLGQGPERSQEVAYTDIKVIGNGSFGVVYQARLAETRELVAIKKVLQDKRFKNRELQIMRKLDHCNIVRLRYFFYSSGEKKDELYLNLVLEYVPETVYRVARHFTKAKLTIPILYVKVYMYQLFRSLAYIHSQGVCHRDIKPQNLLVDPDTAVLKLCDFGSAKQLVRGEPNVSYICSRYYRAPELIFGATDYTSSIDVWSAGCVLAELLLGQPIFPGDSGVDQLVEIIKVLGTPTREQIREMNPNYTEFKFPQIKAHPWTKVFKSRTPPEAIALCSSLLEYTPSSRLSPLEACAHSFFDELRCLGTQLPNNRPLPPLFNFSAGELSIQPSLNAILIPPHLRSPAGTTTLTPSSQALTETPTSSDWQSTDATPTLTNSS
# STK33 kinase inh = inhibitors of human STK33 kinase | inhibition, % at 10 µM | AID 2661 | purified STK33, MBP phosphorylation, ADP-Glo luminescence | 320,000 tested, 0.073% active | Q9BYT3;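 active = inhibition at or above 25%, using the most active replicate where run in duplicate; inactive = inhibition below 25%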
# MEKK2wt confirm = raises or lowers MEK5 binding to wildtype human MEKK2, retest | shares compounds with MEKK3 PB1 HTS | AID 1892 | 5,900 tested, 2.4% active | binding response (% of control), % at 10 µM | bead flow cytometry, Alexa488-MEK5 binding to MEKK2 WT; actives lie on both sides; in the data active = binding response below about 16% or above about 210%; inactive = in between
# MEKK2mut confirm = signal of MEK5 binding to mutant human MEKK2, retest; shares compounds with MEKK3 PB1 HTS; bead flow cytometry, Alexa488-MEK5 binding to MEKK2 mutant; percent response, % at 10 µM; 5,900 tested, 2% active; AID 1893; in the data active = percent response mostly above about 71%, no sharp cut-off; inactive = mostly below about 38%;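 also: higher means compound restores mutant binding toward wildtype level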
# MEKK3-MEK5 inh = MEKK3-MEK5 PB1 inhibition, single concentration confirmation; shares compounds with MEKK3 PB1 HTS; bead flow cytometry, Alexa488-MEK5 binding to MEKK3; hits give low values; binding response (% of control), % at 10 µM; 5,900 tested, 1.8% active; AID 1894;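 active = binding response below 72% of control, or above a set upper limit, though filed actives all read lower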;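 also: 100% = DMSO only wells and 0% = binding blocked by excess unlabeled MEK5; lower values mean stronger disruption of MEK5 binding to MEKK3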
# * hit, by the source's call; · = not tested or not shown; [ ] = dose if it differs, or a comment. Most compounds without a hit are left out; they make up all but 2.1% or so of the library.
SMILES,MEKK2 WT-MEK5,GSK3beta inhib,MEKK3 PB1 HTS,MEKK2 mut-MEK5,GSK3 alpha inh,STK33 kinase inh,MEKK2wt confirm,MEKK2mut confirm,MEKK3-MEK5 inh
O=C(CNC(=O)c1ccc(N2C(=O)c3ccccc3C2=O)cc1)OCC(=O)c1ccccc1,96,5,96,-1,0,0,·,·,·
CCN(CC(=O)NC(C)C)C(=O)[C@@H](NC(=O)c1ccco1)C(C)C,95,1,97,-2,-3,-1,·,·,·
CCC(=O)N1CCc2cc(Br)cc(S(=O)(=O)N3CCC(C(=O)NC(C)C)CC3)c21,102,-1,99,1,-3,0,·,·,·
CCN(CC)c1ccc(CNc2ccc3c(c2)ncn3C(C)(C)C)cc1,135*,-3,110,16,-2,1,134,16,105
c1csc(CNc2ncnc3ccc(-c4ccc5c(c4)OCCO5)cc23)c1,·,·,·,·,0,1,·,·,·
O=C(Nc1cccc2ccccc12)NC1CCCCC1,105,-23,105,7,-2,0,·,·,·
O=C(Nc1nccs1)c1cc(-c2ccncc2)nc2ccccc12,100,-4,107,0,1,3,·,·,·
O=C(CSCc1ccccc1)N1CCN(c2ccccc2)CC1,94,2,91,-1,0,-2,·,·,·
CC(Sc1nnc2ccccn12)C(=O)Nc1ccc2c(c1)OCCO2 (stereo not given),102,2,104,6,-3,0,·,·,·
CC(C)n1nccc1N(Cc1ccc(C#N)cc1)S(=O)(=O)c1ccccc1,103,-1,103,1,-5,0,·,·,·
COc1ccc2c(c1)c(CC(=O)Nc1ccc(C(C)=O)cc1)c(C)n2C(=O)c1ccc(Cl)cc1,92,2,47*[inhibitor],1,0,-2,105,-3,101
COc1cc2c(cc1NC(=S)NC(=O)c1c(OC)cccc1OC)oc1ccccc12,102,0,129*,0,-1,-2,85,-11,96
CSc1ccccc1OCc1cc(C(=O)NCCCn2nc(C)cc2C)no1,90,-4,96,-9,4,-1,·,·,·
COc1ccc(C2CC(c3ccc(C)o3)=NN2C(C)=O)cc1 (stereo not given),99,0,102,-1,-1,-1,·,·,·
COc1ccccc1CNC(=O)c1ccc2nc3[nH]c4ccccc4c3nc2c1,85,-3,94,-6,0,0,·,·,·
COc1ccc(C(CCN2CCCC(C)C2)c2c(OC)cc(OC)c3c2OC(=O)CC3c2cc(OC)c(OC)c(OC)c2)cc1 (stereo not given),145*,0,114,14,-1,2,130,35,106
c1ccc(-c2nc(-c3nccc4ccccc34)oc2-c2ccccc2)cc1,86,1,80,-23,1,0,·,·,·
Cc1cc2cc(CNC(=O)Nc3ccccc3)ccc2n1C,-4.0*[inhibitor],1,87,4,-3,-4,92,3,95
Cc1ccc2c(c1)nnn2C1CCN(CC(=O)c2ccc(Cl)cc2)CC1,120,0,129*,5,0,-3,102,4,101
CC(=O)c1c(C)[nH]c(C(=O)Nc2ccc(Cl)c(S(=O)(=O)N(C)C)c2)c1C,98,-5,103,-1,2,0,·,·,·
Cc1cc(N2CCCCC2)nc(SCC(=O)c2ccccc2)n1,92,-7,91,-7,1,-2,·,·,·
CCc1ccc(Nc2n[n+](-c3ccccc3)c(-c3ccc(SC)cc3)s2)cc1,195*,-2,108,35*,·,0,180,53,108
Cc1cc2cc(CN(CC3CCCO3)C(=S)NCc3ccco3)c(=O)[nH]c2cc1C (stereo not given),103,-1,147*,0,0,0,102,-1,100
OC(CNCc1ccc(Cl)cc1)(c1ccccc1)c1ccc(F)cc1 (stereo not given),118,-1,102,5,-1,1,·,·,·
COc1ccnc(Oc2ccccc2)c1C(=O)N/C=N/OCc1ccccc1,68,1,67*[inhibitor],-39,3,0,103,-3,103
SMILES,MEKK2 WT-MEK5,GSK3beta inhib,MEKK3 PB1 HTS,MEKK2 mut-MEK5,GSK3 alpha inh,STK33 kinase inh,MEKK2wt confirm,MEKK2mut confirm,MEKK3-MEK5 inh
Cc1cc(C)c2[nH]c(C)c(CN3CCCCCC3)c(=O)c2c1,101,0,92,2,0,-1,·,·,·
CC(C)(C)NC(=O)NC(=O)COC(=O)COc1ccc(Cl)cc1Cl,93,2,75*[inhibitor],-3,2,-1,103,5,107
C=C(C)C(=O)Nc1nnc(-c2ccccc2C)s1,66,·,74*[inhibitor],-9,·,·,103,4,102
COc1cc(Br)c(-c2sc(Nc3ccccc3)n[n+]2-c2ccc(F)cc2)cc1OC,133,-5,104,34*,0,0,149,32,103
O=C(NCc1cccs1)c1cc(-c2ccc(O)cc2)on1,55,-2,46*[inhibitor],-17,-1,0,101,1,105
CCN(CC)S(=O)(=O)c1cccc(NC(=O)Nc2cccc(C(F)(F)F)c2)c1,219*,7,102,20,-3,0,183,45,104
CCOC(=O)c1sc(NC(=O)c2ccc(S(=O)(=O)N3CCCCC3)cc2)nc1-c1ccccc1,105,-1,135*,1,5,-1,99,-5,99
CCn1c2ccccc2c2cc(/C=N/O)ccc21,101,-23,103,1,-1,-1,·,·,·
CN1CCN(c2ccc(NC(=O)c3cccc(OCc4ccccc4)c3)cc2)CC1,·,1,·,·,-1,-2,·,·,·
CON(C)S(=O)(=O)c1ccc2c(c1)N(Cc1ccc(C)cc1)C(=O)C1CCCN21 (stereo not given),100,1,101,0,-3,-1,·,·,·
CN1c2ccccc2-c2nc3ccccc3n2C1c1cccs1 (stereo not given),105,0,181*,0,-1,-1,102,2,104
Nc1nonc1C(=O)NCCNC(=O)c1ccc(Cl)c(Cl)c1,102,-2,102,1,2,0,·,·,·
